Source: PubChem
Only some compounds are listed: those with a hit (about 3.5% of all), similar ones and a draw of the others.
MrgX1 antagonist – antagonists of human MrgX1 receptor | 1.3% of 310,000 active | MRGX1-HEK293 calcium flux, Fluo-4, BAM8-22 antagonism; active compounds read low | B-score at 10 µM | Q96LB2 | AID 588676;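 active means calcium-response B-score plate-corrected more than 3 library SD below zero, starting fluorescence within 5 deviations, no agonist response on first addition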;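 further: peak minus trough fluorescence over baseline after final BAM8-22 challenge near maximal dose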
Target sequence (Q96LB2 whole entry, looked up): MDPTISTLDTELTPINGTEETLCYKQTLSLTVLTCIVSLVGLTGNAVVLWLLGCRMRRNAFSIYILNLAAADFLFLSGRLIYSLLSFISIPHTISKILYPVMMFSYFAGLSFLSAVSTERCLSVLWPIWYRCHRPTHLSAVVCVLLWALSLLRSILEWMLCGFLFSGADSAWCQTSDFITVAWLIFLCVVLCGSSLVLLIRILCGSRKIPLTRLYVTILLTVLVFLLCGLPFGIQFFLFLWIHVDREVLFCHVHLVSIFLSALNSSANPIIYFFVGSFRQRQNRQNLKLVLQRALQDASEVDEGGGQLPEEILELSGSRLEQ
RGS4 act – potentiators or activators of RGS4; AID 463111; 0.92% of 310,000 active; HEK293 M3R/inducible RGS4, carbachol calcium flux Fluo4; active compounds read low; B-score at 10 µM;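 active means B-score of the integrated calcium signal more than 4 SD below the library mean, with starting fluorescence not abnormally high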;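 further: negative B-score means reduced calcium response which marks RGS4 activation or potentiation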
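Material: Inducible-RGS4 HEK293 cells carrying M3 receptor; also added: carbachol at ECmax as muscarinic agonist stimulus; incubation: compound preincubation 20 min at room temperature before agonist; signal: Fluo4-AM (2 µM) calcium-flux fluorescence, kinetic read; measure: integrated calcium ratio converted to B score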
MrgX1 PAM – allosterically activates human MrgX1 receptor signaling | Q96LB2 | MrgX1-HEK293, Fluo-4 calcium flux, FDSS; active compounds read high | B-score at 10 µM | 0.63% of 310,000 active;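 active means plate-corrected calcium response at least 3 library SD above typical, normal starting fluorescence, not activating the receptor alone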;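 further: compound read alongside a low EC10 to EC30 dose of BAM8-22 agonist; peak minus trough fluorescence over baseline measured at the second addition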
MrgX1 agonist – activates human MrgX1 receptor signaling | MrgX1-HEK293 cells, Fluo-4 calcium fluorescence, agonist mode; active compounds read high | B-score at 10 µM | 0.44% of 310,000 active | AID 588627;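 active means calcium response B-score plate-corrected fluorescence ratio at least 3 library SD, with starting fluorescence B-score inside 5 SD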
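Material – MrgX1-expressing HEK293 cells · Input – 15,000 cells seeded per well · Dosing – compound as first of three additions · Times – overnight seeding, then 1 h dark dye loading · Measured by – kinetic Fluo-4 NW fluorescence of intracellular calcium · Read-out – B-scored fluorescence response ratio · Benchmarks – positive and negative control wells on each plate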
RGS4 inh – human RGS4 inhibition; B-score at 10 µM; HEK293 M3R/RGS4 inducible, Fluo-4 calcium flux; active compounds read high; triggered by carbachol at its EC20; AID 463165; 0.45% of 310,000 active;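 active means B-score, a plate-corrected calcium signal, over three deviations above library mean, with baseline fluorescence within five deviations of library mean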;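 further: RGS4 expression induced by doxycycline in cells with stable M3 receptor; B-score is computed from the integrated fluorescence ratio over baseline after carbachol; higher B-score means a larger calcium signal and so more RGS4 inhibition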
Target sequence (P49798 whole entry, looked up): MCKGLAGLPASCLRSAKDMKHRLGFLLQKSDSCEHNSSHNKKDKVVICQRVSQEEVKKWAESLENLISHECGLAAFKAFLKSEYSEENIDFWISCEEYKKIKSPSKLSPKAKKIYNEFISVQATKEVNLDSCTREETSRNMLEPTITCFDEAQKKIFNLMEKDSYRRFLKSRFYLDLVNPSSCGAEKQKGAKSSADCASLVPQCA
MrgX1 allo conf – reconfirmed allosteric activator of human MrgX1 receptor; activation (ratio percentage), % at 10 µM; AID 602413; 13% of 1,200 active; MrgX1-HEK293, Fluo-4 calcium fluorescence, FDSS; shares compounds with MrgX1 PAM;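 active means ratio at least 3 SD above the weak peptide control, stable starting fluorescence, no direct agonism earlier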;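 further: compound followed by low BAM8-22 agonist challenge near EC20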
MrgX1 antag conf – human MrgX1 receptor antagonism, re-confirmation screen | MrgX1-HEK293, BAM8-22 calcium flux, Fluo-4; active compounds read low | shares compounds with MrgX1 antagonist | remaining BAM8-22 calcium response % of control (active compounds read low), % at 10 µM | 19% of 2,300 active;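 active means remaining agonist calcium response no higher than 100% minus 3 SD of agonist-only control wells, with starting fluorescence near control levels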;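 further: agonist BAM8-22 given at a near maximal EC90 to ECmax level; peak minus minimum fluorescence divided by baseline after agonist addition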
HEK293 Ca flux – counter-screen for MrgX1 antagonists: effect in parental HEK293 cells | shares compounds with MrgX1 antagonist | Fluo-4 calcium fluorescence, FDSS | fluorescence ratio F(max-min)/F0 at 10 µM | 2% of 4,000 active | AID 624111;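 active means duplicate-averaged calcium fluorescence ratio at least three times the standard deviation of buffer wells, a nonspecific response in parental cells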
HEK293 Ca counter – MrgX1 allosteric activator counter-screen hit in parental HEK293 cells; shares compounds with MrgX1 antagonist; parental HEK293 calcium flux, Fluo-4 fluorescence ratio; active compounds read high; fluorescence ratio F(max-min)/F0 at 10 µM; 0.4% of 4,000 active; AID 624114;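 active means calcium fluorescence ratio, averaged over duplicates, at least 3 SD of the buffer-well ratio, meaning a nonspecific response in receptor-free cells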;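 further: untransfected parental HEK293 lacking MrgX1 used as counterscreen for MrgX1 allosteric activators; fluorescence change taken during the second addition on a kinetic imager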
HEK293 Ca cntr2 – counter-screen for MrgX1 activators: effect in parental HEK293 cells. shares compounds with MrgX1 antagonist. Fluo-4 calcium fluorescence (FDSS); active compounds read high. fluorescence ratio F(max-min)/F0 at 10 µM. 8.7% of 4,000 active;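 active means calcium fluorescence ratio at least three times the spread of buffer wells, meaning a non-specific response in parental cells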
Each line names hits and unclear results; the compound was inactive in the other large screens (follow-up assays come after a bar, where shown).

CSCCC(NC(=O)c1ccco1)C(=O)Nc1ccc(C)cn1 (stereo not given)	none
O=C(c1cc2nc(-c3ccc(F)cc3)cc(C(F)(F)F)n2n1)N1CCCCC1c1cccnc1 (stereo not given)	MrgX1 PAM 7.1 | MrgX1 allo conf inactive | HEK293 Ca flux inactive | HEK293 Ca counter inactive | HEK293 Ca cntr2 inactive
O=C(Nc1ccccc1N1CCOCC1)c1ccc2ccccc2c1	MrgX1 PAM 7.2 | MrgX1 allo conf inactive | HEK293 Ca flux inactive | HEK293 Ca counter inactive | HEK293 Ca cntr2 inactive
Cc1ccc(NC(=O)CN2CCN(C(=O)C3CCCO3)CC2)c(C)c1 (stereo not given)	none
COc1ccc(NC(=O)C2CCCN2C(=O)OC(C)(C)C)cc1 (stereo not given)	none
CC1CC1C(=O)OCC(=O)Nc1ccccc1Oc1ccccc1 (stereo not given)	MrgX1 PAM 11.9 | MrgX1 allo conf inactive | HEK293 Ca flux inactive | HEK293 Ca counter inactive | HEK293 Ca cntr2 inactive
CCC(=O)Nc1ccc(C(=O)Cn2ncc(Cl)c(Cl)c2=O)cc1	none
O=C(O)CCC(=O)Nc1sc2c(c1C(=O)NCc1ccccc1)CCCC2	none
Cc1ccc(-c2c[n+](CC(=O)OCc3ccccc3)c3n2CCC3)cc1	none
CC(=O)NCCN=C(C)c1sc2ccccc2c1O	none
Cn1cc([N+](=O)[O-])c(C(=O)N/N=C/c2ccc3c(c2)OCO3)n1	none
CCCc1c(C(=O)Nc2ccc(F)cc2F)cnn1-c1ccccc1	MrgX1 PAM 11.5 | MrgX1 allo conf inactive | HEK293 Ca flux inactive | HEK293 Ca counter inactive | HEK293 Ca cntr2 inactive
Cc1sc2nc(C(C)C)nc(SCC(=O)N3CCOCC3)c2c1C	none
Cc1ccc(NC(=O)CCCCCN2C(=O)[C@@H]3Cc4ccccc4CN3C2=O)c(C)c1	none
NC1=NC[C@H](Cc2ccc(O)cc2)N1CCCCC1CCCCC1	MrgX1 PAM 9.35 | MrgX1 allo conf inactive | HEK293 Ca flux inactive | HEK293 Ca counter inactive | HEK293 Ca cntr2 inactive
C=C1CCN([C@H](C(=O)OCc2ccc(C)cc2)C(C)C)S(=O)(=O)c2ccccc21	none (no result: RGS4 act, RGS4 inh)
CN(Cc1ccccc1)C(NC(=O)c1ccco1)C(Cl)(Cl)Cl (stereo not given)	MrgX1 PAM 6.6 | MrgX1 allo conf inactive | HEK293 Ca flux inactive | HEK293 Ca counter inactive | HEK293 Ca cntr2 inactive
CN(CC(=O)Nc1ccc(F)cc1)C(=O)Cn1nnc(-c2ccccc2)n1	none
COC1Cc2ccccc2N(C(=O)N2CCN(CCO)CC2)c2ccccc21 (stereo not given)	MrgX1 PAM 16 | MrgX1 allo conf inactive | HEK293 Ca flux inactive | HEK293 Ca counter inactive | HEK293 Ca cntr2 inactive
C/C(=N/OCC(=O)Nc1ccc(C)cc1C)c1cccs1	MrgX1 PAM 27.2 | MrgX1 allo conf 3.9% | HEK293 Ca flux inactive | HEK293 Ca counter inactive | HEK293 Ca cntr2 inactive
Cc1ccc(-n2cnc3cc(NCc4cccs4)ccc32)cc1	MrgX1 PAM 9.83 | MrgX1 allo conf inactive | HEK293 Ca flux inactive | HEK293 Ca counter inactive | HEK293 Ca cntr2 inactive
O=C(CSc1nnc(-c2ccccc2Cl)o1)Nc1ccccn1	none
O=c1c2ccccc2nc(/C=C/c2ccccc2)n1CCCO	MrgX1 PAM 11.2 | MrgX1 allo conf inactive | HEK293 Ca flux inactive | HEK293 Ca counter inactive | HEK293 Ca cntr2 inactive
CCOCCCNCc1ccc(OCc2ccccc2Cl)cc1	none
CCC(C)(C)C1CCc2c(sc(NC(=O)c3ccccc3C(=O)O)c2C#N)C1 (stereo not given)	MrgX1 antagonist -6.37, MrgX1 PAM 8.39 | MrgX1 allo conf inactive | MrgX1 antag conf inactive | HEK293 Ca flux inactive | HEK293 Ca counter inactive | HEK293 Ca cntr2 56.6
Cc1ccc(-c2csc(NC(=O)C3CC=CCC3C(=O)O)c2C(=O)OC(C)C)cc1 (stereo not given)	MrgX1 PAM 7.3 | MrgX1 allo conf inactive | HEK293 Ca flux inactive | HEK293 Ca counter inactive | HEK293 Ca cntr2 inactive
CCOC(=O)Cc1csc(NC(=O)COc2ccccc2OC)n1	MrgX1 PAM 12 | MrgX1 allo conf inactive | HEK293 Ca flux inactive | HEK293 Ca counter inactive | HEK293 Ca cntr2 inactive
N#CC(C#N)=C(Nc1ccc(F)cc1)SCc1cccc(Br)c1	none
CCOC(=O)c1c(C)[nH]c(C)c1C(=O)COC(=O)c1c(OC)cccc1OC	MrgX1 PAM 7.06 | MrgX1 allo conf inactive | HEK293 Ca flux inactive | HEK293 Ca counter inactive | HEK293 Ca cntr2 inactive
Cc1cccc(OCC(=O)Nc2cc(S(=O)(=O)N3CCCCC3)ccc2N2CCN(C)CC2)c1	MrgX1 PAM 16.4 | MrgX1 allo conf inactive | HEK293 Ca flux inactive | HEK293 Ca counter inactive | HEK293 Ca cntr2 inactive
CCOC(=O)c1sc(Nc2ccccc2Cl)nc1C	MrgX1 PAM 13.1 | MrgX1 allo conf inactive | HEK293 Ca flux inactive | HEK293 Ca counter inactive | HEK293 Ca cntr2 inactive
O=C(Cc1ccc(Cl)cc1)N/N=C/c1cccc(O)c1	none
CCc1cc2c(N3CCCCC3)ncnc2s1	MrgX1 PAM 10.7 | MrgX1 allo conf inactive | HEK293 Ca flux inactive | HEK293 Ca counter inactive | HEK293 Ca cntr2 inactive
CC1CCC2(CC1)C(Nc1cccc(Cl)c1)=NC(=S)N2CC#N (stereo not given)	MrgX1 PAM 8.34 | MrgX1 allo conf inactive | HEK293 Ca flux inactive | HEK293 Ca counter inactive | HEK293 Ca cntr2 inactive
CCOC(=O)C1CCCN(C(=O)C(C)Oc2ccc(Cl)cc2Cl)C1 (stereo not given)	none
O=C(Oc1cccc(/C=N/Nc2nc(Nc3ccccc3)nc(N3CCOCC3)n2)c1)c1ccco1	none
Cc1cccc2nc3ccccc3nc12	MrgX1 PAM 9.32 | MrgX1 allo conf inactive | HEK293 Ca flux inactive | HEK293 Ca counter inactive | HEK293 Ca cntr2 inactive
CC1(COS(N)(=O)=O)CCCCC1	none
O=C(COC(=O)c1cc(Br)ccc1O)NC1CCCCCC1	none
Cc1cc(OCC(=O)Nc2ccccc2N2CCCCC2)ccc1C(C)C	MrgX1 PAM 6.87 | MrgX1 allo conf inactive | HEK293 Ca flux inactive | HEK293 Ca counter inactive | HEK293 Ca cntr2 inactive
